Test [1] has as its system Shigella flexneri. The experiment in a line: The relative ability of compound to promote the growth of Shigella flexneri SA 240, a strain lacking the ability to synthesize siderophores was measured as zone stimulation at concentration of 50 uM; NA=No activity. It is filed as functional, organism-based. In short, it runs like this: (§1)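 SA240 (S. flexneri 2a SA100 iucD::Tn5, a siderophore-synthesis mutant) was grown overnight in Luria broth, then seeded at 10^3/mL into Luria agar with the iron chelator EDDA (250 µg/mL). Compounds were made as 10 mM water stocks and diluted in water to the test levels. Sterile disks holding 10 µL were laid on the agar and incubated 18 h at 37 °C. Diameters of the growth-stimulation zones were measured.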

The subject of test [2] is Shigella flexneri. The experiment in a line: The relative ability of compound to promote the growth of Shigella flexneri SA 240, a strain lacking the ability to synthesize siderophores was measured as zone stimulation at concentration of 100 uM. It is filed as functional. In short, it runs like this: as §1
For test [3], the system named is Shigella flexneri. The experiment in a line: The relative ability of compound to promote the growth of Shigella flexneri SA 240, a strain lacking the ability to synthesize siderophores was measured as zone stimulation at concentration of 500 uM. The class given is functional. In short, it runs like this: as §1
The subject of test [4] is Shigella flexneri. Description: The relative ability of compound to promote the growth of Shigella flexneri SA 240, a strain lacking the ability to synthesize siderophores was measured as zone stimulation at concentration of 5 mM. The class given is functional. In short, it runs like this: as §1
Test [5] concerns Shigella flexneri. The experiment in a line: The relative ability of compound to promote the growth of Shigella flexneri SA 240, a strain lacking the ability to synthesize siderophores was measured as zone stimulation at concentration of 1 mM. The class given is functional. In short, it runs like this: as §1
Test [6] deals with Shigella flexneri. Description: The relative ability of compound to promote the growth of Shigella flexneri SA 240, a strain lacking the ability to synthesize siderophores was measured as zone stimulation at concentration of 100 uM; NA=No activity. It is filed as functional, organism-based. In short, it runs like this: as §1
Test [7] deals with Shigella flexneri. The experiment in a line: The relative ability of compound to promote the growth of Shigella flexneri SA 240, a strain lacking the ability to synthesize siderophores was measured as zone stimulation at concentration of 5 mM; NA=No activity. The class given is functional, organism-based. In short, it runs like this:
as §1

SMILES strings stand for the structures. The source made the active and inactive calls. The calls are words filed in the database; no cut-off is given here.

Data on 6 compounds can be found in ChEMBL document CHEMBL1125901, “Synthesis and siderophore activity of albomycin-like peptides derived from N5-acetyl-N5-hydroxy-L-ornithine” (1991).

For `CC(=O)N(O)CCC[C@H](NC(=O)[C@H](CCCN(O)C(C)=O)NC(=O)[C@@H](N)CCCN(O)C(C)=O)C(=O)O`, the Zone of stimulation entry in test [1] was “inactive”. Moreover, the Zone of stimulation in test [2] came to 13 mm; in test [3] it was 30 mm; in test [4], 40 mm; in test [5] it was 37 mm.

`CC(=O)N(O)CCC[C@H](NC(=O)[C@H](CCCN(O)C(C)=O)NC(=O)[C@@H](N)CCCN(O)C(C)=O)C(=O)N[C@H](CO)C(=O)O`: the Zone of stimulation came out at 12 mm in test [3], 18 mm in test [4] and 12 mm in test [5]. Moreover, in test [6], the Zone of stimulation result was “inactive”.

Turning to `CC(=O)N(O)CCC[C@H](NC(=O)[C@H](CCCN(O)C(C)=O)NC(=O)[C@@H](N)CCCN(O)C(C)=O)C(=O)N[C@@H](C(=O)O)c1ccccc1`, in test [1], the Zone of stimulation result is “inactive”. Besides, the Zone of stimulation was found to be 17 mm in test [2], 28 mm in test [3], 45 mm in test [4] and 41 mm in test [5].

For `CC(=O)N(O)CCC[C@H](NC(=O)[C@H](CCCN(O)C(C)=O)NC(=O)[C@@H](N)CCCN(O)C(C)=O)C(=O)N[C@@H](C(=O)O)c1ccc(O)cc1`, in test [1], the Zone of stimulation result is “inactive”. Besides, the Zone of stimulation in test [2] is 15 mm; in test [3], 25 mm; in test [4] it was 45 mm; in test [5], 40 mm.

Consider `CC(=O)N(O)CCC[C@H](NC(=O)[C@H](CCCN(O)C(C)=O)NC(=O)[C@@H](N)CCCN(O)C(C)=O)C(=O)N[C@H](CO)C(=O)N[C@H](CC(=O)O)C(=O)O`, for which the Zone of stimulation result in test [7] was “inactive”.

For the compound `CC(=O)N(O)CCC[C@H](N)C(=O)O`, in test [7], the Zone of stimulation result is “inactive”.
